Experimental data published in ChEMBL document CHEMBL1148356, “Synthesis and biological evaluation of 3-heterocyclyl-7,8,9,10-tetrahydro-(7,10-ethano)-1,2,4-triazolo[3,4-a]phthalazines and analogues as subtype-selective inverse agonists for the GABA(A)alpha5 benzodiazepine binding site” (J Med Chem, 2004).
Active and inactive are the calls of the source. No cut-off for these calls is given here.

Target: GABA-A receptor; alpha-3/beta-3/gamma-2 (Homo sapiens) (UniProt P18507+P28472+P34903)
Experiment: Percent change in electrophysiological response in Xenopus oocytes expressing Alpha3-beta3-gamma2 GABA-A receptor
Type: functional, cell-based
Settings: Oocyte
In short: (§1)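 Two-electrode voltage clamp on Xenopus oocytes injected with human GABA-A subunit cDNAs, 24-72 h expression, perfused with modified Barth's medium at pH 7.5, clamped between -40 and -70 mV. The GABA EC20 was titrated against a 3 mM GABA maximum. […] Result is % change of control current, mean ± SE of ≥4 oocytes.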

Compound | Efficacy [%]
Cc1cccc(COc2nn3c(-c4cc(C)on4)nnc3c3c2C2CCC3CC2)n1 | -1
Cc1cccc(COc2nn3c(-c4ccccc4)nnc3c3c2C2CCC3CC2)n1 | 44
Cc1cccc(COc2nn3c(-c4ccccc4)nnc3c3ccccc23)n1 | -8.3

Target: T1, GABA-A receptor; alpha-5/beta-3/gamma-2 (Homo sapiens, UniProt P18507+P28472+P31644)
T1 sequence (P18507 whole entry): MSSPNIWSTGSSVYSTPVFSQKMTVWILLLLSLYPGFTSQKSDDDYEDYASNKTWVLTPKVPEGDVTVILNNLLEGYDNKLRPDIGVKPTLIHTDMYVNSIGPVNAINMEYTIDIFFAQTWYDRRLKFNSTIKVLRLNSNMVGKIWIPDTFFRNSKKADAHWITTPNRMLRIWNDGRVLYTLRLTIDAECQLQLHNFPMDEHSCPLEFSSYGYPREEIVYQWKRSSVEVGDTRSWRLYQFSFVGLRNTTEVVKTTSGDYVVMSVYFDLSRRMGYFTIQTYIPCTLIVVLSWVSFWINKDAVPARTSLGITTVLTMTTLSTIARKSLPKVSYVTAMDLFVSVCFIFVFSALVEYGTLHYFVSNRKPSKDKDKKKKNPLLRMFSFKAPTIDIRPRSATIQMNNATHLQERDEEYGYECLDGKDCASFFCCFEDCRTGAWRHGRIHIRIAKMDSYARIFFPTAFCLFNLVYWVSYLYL
T1 sequence (P28472 whole entry): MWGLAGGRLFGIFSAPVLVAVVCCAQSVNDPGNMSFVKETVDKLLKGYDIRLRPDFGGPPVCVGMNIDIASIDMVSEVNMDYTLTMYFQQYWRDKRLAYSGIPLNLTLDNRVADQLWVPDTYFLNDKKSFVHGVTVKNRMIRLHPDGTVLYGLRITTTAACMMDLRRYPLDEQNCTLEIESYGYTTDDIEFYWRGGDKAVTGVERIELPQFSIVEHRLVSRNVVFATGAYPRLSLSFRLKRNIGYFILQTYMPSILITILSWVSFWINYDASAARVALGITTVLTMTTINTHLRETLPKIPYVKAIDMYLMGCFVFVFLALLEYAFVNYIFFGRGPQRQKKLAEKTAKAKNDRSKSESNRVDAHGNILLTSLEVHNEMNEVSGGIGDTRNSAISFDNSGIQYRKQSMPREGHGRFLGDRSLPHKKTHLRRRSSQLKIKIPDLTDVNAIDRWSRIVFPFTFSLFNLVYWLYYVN
T1 sequence (P31644 whole entry): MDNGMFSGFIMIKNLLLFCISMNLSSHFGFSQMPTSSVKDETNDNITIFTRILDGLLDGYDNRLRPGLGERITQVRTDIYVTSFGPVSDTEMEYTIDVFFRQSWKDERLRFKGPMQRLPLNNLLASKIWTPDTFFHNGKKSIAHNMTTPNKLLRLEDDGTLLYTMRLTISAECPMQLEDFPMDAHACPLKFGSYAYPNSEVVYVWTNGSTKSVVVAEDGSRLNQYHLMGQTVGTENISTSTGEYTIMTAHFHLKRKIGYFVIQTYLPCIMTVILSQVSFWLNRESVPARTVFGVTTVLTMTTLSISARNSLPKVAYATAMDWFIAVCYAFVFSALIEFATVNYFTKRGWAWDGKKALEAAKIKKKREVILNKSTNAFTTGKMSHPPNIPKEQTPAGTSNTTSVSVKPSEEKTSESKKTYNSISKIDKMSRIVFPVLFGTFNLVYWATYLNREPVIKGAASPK
Experiment: Binding affinity towards human alpha-5-beta-3-gamma-2 GABA-A receptor using [3H]Ro-151788 expressed in L(tk-) cells
Type: cell-based
Settings: not given

Compound | Ki [nM]
Cc1cccc(COc2nn3c(-c4ccccc4)nnc3c3c2C2CCC3CC2)n1 | 3
Cc1cccc(COc2nn3c(-c4ccccc4)nnc3c3ccccc23)n1 | 1.3

Target: GABA-A receptor; alpha-1/beta-3/gamma-2 (Homo sapiens) (UniProt P14867+P18507+P28472)
Experiment: Percent change in electrophysiological response in Xenopus oocytes expressing Alpha1-beta3-gamma2 GABA-A receptor
Type: functional, cell-based
Settings: Oocyte
In short: as §1

Compound | Efficacy [%]
Cc1cccc(COc2nn3c(-c4cc(C)on4)nnc3c3c2C2CCC3CC2)n1 | 21
Cc1cccc(COc2nn3c(-c4ccccc4)nnc3c3c2C2CCC3CC2)n1 | 53
Cc1cccc(COc2nn3c(-c4ccccc4)nnc3c3ccccc23)n1 | 0.7

Target: T2, GABA-A receptor; alpha-2/beta-3/gamma-2 (Homo sapiens, UniProt P18507+P28472+P47869)
T2 sequence (P18507 whole entry): T1 sequence (P18507 whole entry)
T2 sequence (P28472 whole entry): T1 sequence (P28472 whole entry)
T2 sequence (P47869 whole entry): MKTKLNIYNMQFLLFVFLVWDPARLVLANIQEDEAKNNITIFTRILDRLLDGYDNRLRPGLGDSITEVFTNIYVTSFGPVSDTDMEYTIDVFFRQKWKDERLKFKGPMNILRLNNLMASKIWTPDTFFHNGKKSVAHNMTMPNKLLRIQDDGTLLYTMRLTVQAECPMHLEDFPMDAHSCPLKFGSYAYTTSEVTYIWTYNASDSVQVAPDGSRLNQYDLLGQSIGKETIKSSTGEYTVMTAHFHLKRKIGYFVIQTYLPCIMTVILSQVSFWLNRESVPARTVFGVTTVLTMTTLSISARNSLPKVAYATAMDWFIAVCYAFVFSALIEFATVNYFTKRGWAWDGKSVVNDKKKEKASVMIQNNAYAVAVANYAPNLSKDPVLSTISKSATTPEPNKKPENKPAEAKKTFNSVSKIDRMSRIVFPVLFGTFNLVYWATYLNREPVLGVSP
Experiment: Binding affinity towards human gamma-aminobutyric-acid A receptor alpha-2-beta-3-gamma-2 using [3H]Ro-151788 expressed in L(tk-) cells
Type: cell-based
Settings: not given

Compound | Ki [nM]
Cc1cccc(COc2nn3c(-c4ccccc4)nnc3c3c2C2CCC3CC2)n1 | 44.5
Cc1cccc(COc2nn3c(-c4ccccc4)nnc3c3ccccc23)n1 | 1

Target: GABA-A receptor; alpha-2/beta-3/gamma-2 (Homo sapiens) (UniProt P18507+P28472+P47869)
Experiment: Percent change in electrophysiological response in Xenopus oocytes expressing Alpha2-beta3-gamma2 GABA-A receptor
Type: functional, cell-based
Settings: Oocyte
In short: as §1

Compound | Efficacy [%]
Cc1cccc(COc2nn3c(-c4cc(C)on4)nnc3c3c2C2CCC3CC2)n1 | 14
Cc1cccc(COc2nn3c(-c4ccccc4)nnc3c3c2C2CCC3CC2)n1 | 35
Cc1cccc(COc2nn3c(-c4ccccc4)nnc3c3ccccc23)n1 | -3.8

Tested on: Rattus norvegicus
Experiment: Tested for cognitive performance in rats in delayed matching-to-place version of water maze test at 0.3 mg/kg i.p.; Enhanced performance
Type: functional, organism-based
Design: dose 0.3 mg/kg
Settings: not given

Compound | Activity
CC1(C)CC(=O)c2c(SCCO)sc(-c3nccs3)c2C1 | Active

Tested on: not listed separately
Experiment: Oral bioavailability in rat
Type: ADME, organism-based
Settings: in vivo
In short: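 Male SD rats with jugular cannulas were fasted overnight and dosed either by tail-vein IV bolus or orally (n = 3 per route). Serial jugular blood samples were taken up to 8 h. Plasma was frozen at −20 °C, protein-precipitated with acetonitrile containing internal standard, and quantified by LC-MS/MS.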

Compound | bioavailability [%]
Cc1cccc(COc2nn3c(-c4cc(C)on4)nnc3c3c2C2CCC3CC2)n1 | 3

Target: GABA-A receptor; alpha-5/beta-3/gamma-2 (Homo sapiens) (UniProt P18507+P28472+P31644)
Experiment: Percent change in electrophysiological response in Xenopus oocytes expressing Alpha-5-beta-3-gamma-2 GABA-A receptor
Type: functional, cell-based
Settings: Oocyte
In short: as §1

Compound | Efficacy [%]
Cc1cccc(COc2nn3c(-c4cc(C)on4)nnc3c3c2C2CCC3CC2)n1 | -29
Cc1cccc(COc2nn3c(-c4ccccc4)nnc3c3c2C2CCC3CC2)n1 | 14
Cc1cccc(COc2nn3c(-c4ccccc4)nnc3c3ccccc23)n1 | 11

Target: T3, GABA-A receptor; alpha-1/beta-3/gamma-2 (Homo sapiens, UniProt P14867+P18507+P28472)
T3 sequence (P14867 whole entry): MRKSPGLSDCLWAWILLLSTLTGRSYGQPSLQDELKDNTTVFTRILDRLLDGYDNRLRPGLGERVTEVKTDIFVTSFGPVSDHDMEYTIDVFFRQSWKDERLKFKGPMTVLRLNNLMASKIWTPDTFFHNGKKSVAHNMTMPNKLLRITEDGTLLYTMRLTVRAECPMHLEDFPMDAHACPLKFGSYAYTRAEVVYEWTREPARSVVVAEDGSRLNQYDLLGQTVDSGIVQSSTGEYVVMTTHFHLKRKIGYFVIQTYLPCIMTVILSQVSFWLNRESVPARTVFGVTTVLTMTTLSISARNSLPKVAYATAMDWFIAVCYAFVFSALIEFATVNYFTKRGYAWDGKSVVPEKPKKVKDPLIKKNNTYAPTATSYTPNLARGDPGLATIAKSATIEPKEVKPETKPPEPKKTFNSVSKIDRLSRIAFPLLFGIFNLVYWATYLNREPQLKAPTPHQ
T3 sequence (P18507 whole entry): T1 sequence (P18507 whole entry)
T3 sequence (P28472 whole entry): T1 sequence (P28472 whole entry)
Experiment: Binding affinity towards human alpha-1-beta-3-gamma-2 GABA-A receptor using [3H]Ro-151788 expressed in L(tk-) cells
Type: cell-based
Settings: not given

Compound | Ki [nM]
Cc1cccc(COc2nn3c(-c4ccccc4)nnc3c3c2C2CCC3CC2)n1 | 122
Cc1cccc(COc2nn3c(-c4ccccc4)nnc3c3ccccc23)n1 | 1.9

Target: T4, GABA-A receptor; alpha-3/beta-3/gamma-2 (Homo sapiens, UniProt P18507+P28472+P34903)
T4 sequence (P18507 whole entry): T1 sequence (P18507 whole entry)
T4 sequence (P28472 whole entry): T1 sequence (P28472 whole entry)
T4 sequence (P34903 whole entry): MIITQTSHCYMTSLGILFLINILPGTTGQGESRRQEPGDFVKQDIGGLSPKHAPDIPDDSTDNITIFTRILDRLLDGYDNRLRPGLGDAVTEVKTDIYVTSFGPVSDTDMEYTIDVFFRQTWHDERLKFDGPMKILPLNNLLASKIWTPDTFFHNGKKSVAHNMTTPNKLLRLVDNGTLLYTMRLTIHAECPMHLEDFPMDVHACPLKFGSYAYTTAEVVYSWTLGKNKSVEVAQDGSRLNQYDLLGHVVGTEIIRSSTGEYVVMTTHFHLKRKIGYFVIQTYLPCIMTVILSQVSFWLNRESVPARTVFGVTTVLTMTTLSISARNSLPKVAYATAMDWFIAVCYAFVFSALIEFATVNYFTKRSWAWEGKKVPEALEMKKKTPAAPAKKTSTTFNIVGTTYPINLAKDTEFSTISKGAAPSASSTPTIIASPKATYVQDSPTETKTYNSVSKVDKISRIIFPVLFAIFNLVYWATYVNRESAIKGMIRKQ
Experiment: Binding affinity towards human gamma-aminobutyric-acid A receptor alpha-3-beta-3-gamma-2 using [3H]Ro-151788 expressed in L(tk-) cells
Type: cell-based
Settings: not given

Compound | Ki [nM]
Cc1cccc(COc2nn3c(-c4ccccc4)nnc3c3c2C2CCC3CC2)n1 | 23.7
Cc1cccc(COc2nn3c(-c4ccccc4)nnc3c3ccccc23)n1 | 0.33
